Assays:
mice = details: 7 days of 10 mg/kg oral exposure; ref Das et al., 2017; cited from earlier work
B6C3F1 mice = test: Organ and body weights after 28-day dermal exposure; assay type: in vivo; details: 28 days
Outline: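 Female B6C3F1 mice (5/group) were treated topically on both ears (25 μl/ear) with acetone or 1.25, 2.5, 5% w/v test compound once daily for 28 days. They were weighed at necropsy about 24 h after the last dose. Liver, spleen, kidneys and thymus were cleaned of connective tissue and weighed. Organ weights were reported relative to body weight and uncorrected; dose trend was tested.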

Deer mice = details: oral gavage for 28-days, 7 and 14 mg/kg/d; ref Narizzano et al., 2023; cited from earlier work
spleen = test: Spleen gene expression; assay type: in vivo, B6C3F1 mice; details: PFHxS dermal, 28 days
Outline: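 Spleens came from female B6C3F1 mice given acetone vehicle or test compound (1.25–5% w/v, 25 μl/ear, both ears) daily for 28 days and necropsied about 24 h after the last dose. Gene expression was measured by qPCR and expressed as mean fold change relative to vehicle, with 5 mice/group. Significance used one-way ANOVA with Dunnett's or Kruskal-Wallis with Dunn's post-test.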

[1] = female rats, 14-days of 10 mg/kg/day oral exposure; ref Butenhoff et al., 2009; cited from earlier work
ear = test: Skin; assay type: in vivo, B6C3F1 mice; details: 28 days
Outline: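 Mice were dosed daily on both ears (25 μl/ear; acetone vehicle or 1.25, 2.5, 5% w/v) for 28 days. Half an ear pinna or the caudate liver lobe was homogenized in Buffer RLT, and total RNA was column-isolated with DNase treatment. TaqMan qPCR gave relative fold change (2−ΔΔCT) versus vehicle controls, normalized to β-actin. Liver used 4–5 mice/group, one-way ANOVA/Dunnett or Kruskal-Wallis/Dunn.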

dLN cells = test: Draining lymph node; assay type: in vivo, B6C3F1 mice; details: 28 days
Outline: (§1)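 Female B6C3F1 mice (5/group) received 25 μl/ear of acetone vehicle or 1.25, 2.5 or 5% w/v test compound on the dorsal surface of each ear, once daily for 28 days. They were euthanized about 24 h later. Single-cell suspensions were made from both auricular dLNs, half a spleen or one ear pinna. Cells were Fc-blocked (anti-CD16/32), stained with surface antibody cocktails and acquired on an LSR II, with FMO gating controls.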

ear pinna cells = test: Skin; assay type: in vivo, B6C3F1 mice; details: 28 days; for Skin CD4+ frequency / Skin CD4+ number / Skin CD8+ frequency / Skin CD8+ number / Skin CD11b + DCs frequency / Skin CD11b + DCs number / Skin CD11b- DCs frequency / Skin CD11b- DCs number / Skin CD45+ frequency / Skin CD45+ number / Skin Cellularity / Skin Eosinophils frequency / Skin Eosinophils number / Skin NK frequency / Skin NK number / Skin Neutrophils frequency / Skin Neutrophils number: mean ± SE
Outline: as §1

## O=S(=O)(O)C(F)(F)C(F)(F)C(F)(F)C(F)(F)C(F)(F)C(F)(F)F [PFHxS, Perfluorohexane sulfonic acid]
mice
  Increase in liver weight: ~ 60%
B6C3F1 mice; 1.25% PFHxS dermal
  Liver weight (% of body weight) increase vs. vehicle-treated mice: 162%
  Spleen weight (% of body) decrease: 25%
B6C3F1 mice; 1.25, 2.5, 5% PFHxS dermal
  Mass of kidneys not corrected for body weight: significant decreases
  Mass of liver not corrected for body weight: significant increases
  Mass of spleen not corrected for body weight: significant decreases
  Mass of thymus not corrected for body weight: significant decreases
B6C3F1 mice; 1.25-5% PFHxS dermal
  Kidney weight (as % of body weight): No change
B6C3F1 mice; 2.5% PFHxS dermal
  Liver weight (% of body weight) increase vs. vehicle-treated mice: 172%
  Spleen weight (% of body) decrease: 37%
  Thymus weight (% of body) decrease: 44%
B6C3F1 mice; 5% PFHxS dermal
  Body weight decrease: 14%
  Liver weight (% of body weight) increase vs. vehicle-treated mice: 205%
  Spleen weight (% of body) decrease: 38%
  Thymus weight (% of body) decrease: 47%
Deer mice
  PFC formation: reduction
spleen
  Spleen Abcg1 gene expression: increased
  Spleen Chac1 gene expression: increased
  Spleen Crim1 gene expression: increased
  Spleen Ctse gene expression: decrease
  Spleen Fbxo38 gene expression: increased
  Spleen Id1 gene expression: increased
  Spleen Il-10 gene expression: increased
  Spleen Tlr5 gene expression: increased
  Spleen Tlr6 gene expression: increased
  Spleen Tlr7 gene expression: increased
  Spleen Tlr8 gene expression: increased
[1]
  Serum concentration: 42000 ng/mL
ear; 1.25% PFHxS
  Skin Serpine1 gene expression, fold increase: 3 fold
ear; 1.25-5% PFHxS
  Skin Il-1β gene expression: no significant changes
  Skin Pparα gene expression: no change
  Skin barrier gene Flg2 expression: No changes
  Skin barrier gene Itgbl1 expression: No changes
  Skin barrier gene Krt10 expression: No changes
  Skin barrier gene Krt14 expression: No changes
ear; 2.5% PFHxS
  Skin Serpine1 gene expression, fold increase: 4 fold
ear; 2.5%, 5% PFHxS
  Skin barrier gene Lor expression: Increases
ear; 5% PFHxS
  Skin Cxcl1 gene expression, fold increase: 5 fold
  Skin Il-6 gene expression, fold increase: 2 fold
  Skin Pparγ gene expression: decrease
  Skin Pparδ gene expression: increase
  Skin S100a8 gene expression, fold increase: 9 fold
  Skin Serpine1 gene expression, fold increase: 4 fold
  Skin Tslp gene expression, fold increase: 33 fold
  Skin barrier gene Flg expression: Increases
dLN cells; 1.25%, 2.5%, and 5% PFHxS
  dLN CD4+ T cell number: significant decrease
dLN cells; 2.5%, 5% PFHxS
  dLN CD8+ T cell frequency: increase
  dLN eosinophil frequency and number: increase
dLN cells; 5% PFHxS
  dLN mean fluorescence intensity of CD86 on B cells: increase
  dLN mean fluorescence intensity of MHCII on B cells: increase
  dLN total DC number: increase
Ear pinna cells; 1.25% PFHxS
  Skin CD4+ frequency: 2.64 ± 0.25%
  Skin CD4+ number: 2.31 ± 0.36 x 10^3
  Skin CD8+ frequency: 0.36 ± 0.05%
  Skin CD8+ number: 3.21 ± 0.60 x 10^2
  Skin CD11b + DCs frequency: 0.64 ± 0.03%
  Skin CD11b + DCs number: 5.17 ± 0.30 x 10^2
  Skin CD11b- DCs frequency: 1.43 ± 0.18 %
  Skin CD11b- DCs number: 12.30 ± 1.74 x 10^2
  Skin CD45+ frequency: 8.29 ± 0.74%
  Skin CD45+ number: 8.39 ± 0.66 x 10^4
  Skin Cellularity: 9.56 ± 0.21 x 10^5
  Skin Eosinophils frequency: 1.21 ± 0.20 %
  Skin Eosinophils number: 1.00 ± 0.24 x 10^3
  Skin NK frequency: 0.97 ± 0.11%
  Skin NK number: 8.53 ± 1.49 x 10^2
  Skin Neutrophils frequency: 0.23 ± 0.03%
  Skin Neutrophils number: 1.79 ± 0.31 x 10^2
Ear pinna cells; 2.5% PFHxS
  Skin CD4+ frequency: 3.34 ± 0.18 %
  Skin CD4+ number: 2.10 ± 0.25 x 10^3
  Skin CD8+ frequency: 0.41 ± 0.07 %
  Skin CD8+ number: 2.52 ± 0.48 x 10^2
  Skin CD11b + DCs frequency: 0.73 ± 0.08%
  Skin CD11b + DCs number: 4.45 ± 0.48 x 10^2
  Skin CD11b- DCs frequency: 1.23 ± 0.12 %
  Skin CD11b- DCs number: 7.66 ± 1.11 x 10^2
  Skin CD45+ frequency: 8.20 ± 0.74%
  Skin CD45+ number: 6.35 ± 0.84 x 10^4
  Skin Cellularity: 7.67 ± 0.62 x 10^5
  Skin Eosinophils frequency: 1.75 ± 0.12%
  Skin Eosinophils number: 1.10 ± 0.15 x 10^3
  Skin NK frequency: 0.78 ± 0.07 %
  Skin NK number: 4.86 ± 0.61 x 10^2
  Skin Neutrophils frequency: 0.30 ± 0.05%
  Skin Neutrophils number: 1.84 ± 0.33 x 10^2
Ear pinna cells; 5% PFHxS
  Skin macrophage number: increase
  Skin CD4+ frequency: 4.51 ± 0.21 %
  Skin CD4+ number: 5.82 ± 0.41 x 10^3
  Skin CD8+ frequency: 0.73 ± 0.09 %
  Skin CD8+ number: 9.37 ± 1.32 x 10^2
  Skin CD11b + DCs frequency: 1.18 ± 0.05 %
  Skin CD11b + DCs number: 15.10 ± 0.45 x 10^2
  Skin CD11b- DCs frequency: 1.25 ± 0.08 %
  Skin CD11b- DCs number: 16.10 ± 1.39 x 10^2
  Skin CD45+ frequency: 13.48 ± 0.52 %
  Skin Cellularity: 9.56 ± 0.31 x 10^5
  Skin Eosinophils frequency: 2.68 ± 0.31%
  Skin Eosinophils number: 3.49 ± 0.52 x 10^3
  Skin NK frequency: 0.68 ± 0.04 %
  Skin NK number: 8.76 ± 0.68 x 10^2
  Skin Neutrophils frequency: 1.14 ± 0.37 %
  Skin Neutrophils number: 14.10 ± 4.21 x 10^2

Source: article PMC11406440 (Food and chemical toxicology : an international journal …, 2024)
